EBNA-1 inhibitor = EBNA-1 DNA-binding inhibitors, primary screen, biochemical, fluorescence polarization | AID 1950, 2009 | 300,000 tested, 0.34% active | inhibition, % at 14.8 µM; in the data active = inhibition above about 28%
eIF4H inh = human eIF4H binding inhibitors, primary screen, translation initiation inhibitor project, biochemical, uHTS, fluorescence polarization. Eukaryotic translation initiation factor 4H (Homo sapiens), Q15056. inhibition, % at 35 µM. 290,000 tested, 0.94% active. eIF4H fluorescence polarization binding assay;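 note: calls also rest on retests at 20 µM and on dose response follow-up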
PABP polyA inh = PABP poly(A) RNA binding inhibitors, primary screen, biochemical, fluorescence polarization, uHTS | Polyadenylate-binding protein 1 (Homo sapiens), P11940 | 290,000 tested, 1% active | AID 2014, 2009 | inhibition, % at 35 µM;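 note: calls also rest on retests at 20 µM and on dose response follow-up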
Target sequence (P11940 whole entry, looked up): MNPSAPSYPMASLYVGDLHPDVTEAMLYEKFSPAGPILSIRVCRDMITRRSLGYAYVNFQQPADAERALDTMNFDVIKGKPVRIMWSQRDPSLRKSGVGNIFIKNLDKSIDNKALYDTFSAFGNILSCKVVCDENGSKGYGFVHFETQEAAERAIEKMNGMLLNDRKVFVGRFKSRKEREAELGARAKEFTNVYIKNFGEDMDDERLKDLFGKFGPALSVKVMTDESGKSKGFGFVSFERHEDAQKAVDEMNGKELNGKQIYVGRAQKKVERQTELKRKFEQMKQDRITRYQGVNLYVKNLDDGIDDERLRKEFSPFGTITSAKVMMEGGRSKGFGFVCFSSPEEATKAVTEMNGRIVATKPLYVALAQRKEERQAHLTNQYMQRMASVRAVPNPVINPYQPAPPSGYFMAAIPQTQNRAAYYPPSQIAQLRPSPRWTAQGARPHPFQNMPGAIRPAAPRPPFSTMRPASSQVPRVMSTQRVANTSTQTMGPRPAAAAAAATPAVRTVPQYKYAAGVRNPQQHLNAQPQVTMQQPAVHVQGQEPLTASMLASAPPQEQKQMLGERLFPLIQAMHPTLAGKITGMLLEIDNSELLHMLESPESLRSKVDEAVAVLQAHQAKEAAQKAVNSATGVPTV
ZTA DNA inh = ZTA (EBV) inhibition in EBNA-1 counter-screen; ZTA-DNA binding, fluorescence polarization; inhibition, % at 11 µM; 320,000 tested, 0.15% active; AID 2234; in the data active = inhibition above about 33%
HCV NS3 hel inh = inhibitors of HCV NS3 helicase, primary screen, biochemical, Cy5 molecular beacon fluorescence; NS3 helicase DNA unwinding; Hepatitis C virus NS3 helicase; 290,000 tested, 0.56% active; inhibition, % at 10.9 µM;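 active = inhibition above the mean of all tested compounds plus 3 SD, set per campaign, cut at about 35% in these data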;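 note: 0% = DMSO wells and 100% = thioflavine S control wells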
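Control set: DMSO versus 110 µM thioflavine S; Material: NS3 helicase fragment of HCV; Measured by: Cy5 fluorescence at 0 and 60 min, beacon hairpin quenching; Read-out basis: percent inhibition from t60/t0 fluorescence ratio; Times: reaction time 60 min, 25 °C; Repeats: single replicate; Compound dosing: single dose, 10.9 µM nominal final, DMSO 0.8% final.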
MLLE-PAM2 inh = inhibitors of PABP1 MLLE–PAM2 peptide binding, primary screen, biochemical, fluorescence polarization, FITC-PAM2, GST-MLLE | Polyadenylate-binding protein 1 (Homo sapiens), P11940 | inhibition, % at 20 µM | 360,000 tested, 0.36% active; in the data active = inhibition above about 35%, passing the limit was not always enough;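 note: plate controls were DMSO wells with GST-MLLE for no effect and wells lacking GST-MLLE protein for full effect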
Starred values were filed as active, the others as inactive; u = inconclusive; x = not tested or not shown. Only some compounds are listed: those with a hit (about 2.1% of all), similar ones and a draw of the others. Unless noted, the rule behind the calls is not given here.

SMILES	EBNA-1 inhibitor	eIF4H inh	PABP polyA inh	ZTA DNA inh	HCV NS3 hel inh	MLLE-PAM2 inh
O=C(COC(=O)C1=COCCO1)Nc1ccc(Br)cc1Br	x	x	x	x	x	-11
Fc1cccc(CN2CCN(c3nc4nonc4nc3NC3CC3)CC2)c1	-1	90*	77*	19	5	12
O=C(O)c1ccc(CN2C(=O)c3cccc4c([N+](=O)[O-])ccc(c34)C2=O)cc1	x	81*	63*	x	20	51*
O=C(Cc1ccccc1[N+](=O)[O-])N1CCN(c2ccc(F)cc2)CC1	14	-8	6	3	-7	-4
O=C(CSc1nc(O)c(Cc2ccccc2)c(=O)[nH]1)Nc1nnc(SCc2ccccc2)s1	-7	1	-3	-4	8	37*
CCOC(=O)N1CCC(NC(=O)c2ccc3c(c2)N(CC)CCS3)CC1	0	x	x	8	-8	38*
Cc1cc(C)c2nc(-c3ccccn3)cc(C(=O)NCc3cc(C)n(C)n3)c2c1	0	-2	8	6	2	4
Cc1ccccc1/C=C/c1cccc[n+]1C	x	x	x	x	14	-124
CC(C)CC[n+]1ccccc1/C=C/c1ccc(N(C)C)cc1	-7	u	64*	2	-23	-165
COC(=O)C1=C(C)N(Cc2ccccc2)C(=NCCc2ccccn2)N[C@H]1c1cccc(F)c1	-3	24*	66*	-9	-113	-77
Cc1ccc(C(=O)Nc2sc3c(c2C(=O)O)CCCCC3)o1	-14	-6	6	-4	29	31
CS(=O)(=O)c1ccc(Cl)c(NC(=O)C2CC(=O)N(Cc3ccco3)C2)c1 (stereo not given)	-10	x	x	-5	x	-1
CCOC(=O)c1ccc(NC(=O)CCc2nc(-c3ccc(Cl)cc3)no2)cc1	-2	-6	-10	-8	-7	-4
C[N+](C)(C)CCN(Cc1ccc(Cl)cc1)c1ccccn1	16	-2	78*	21	-3	-131
O=C(NCC(=O)N1CCC(Cc2ccccc2)CC1)c1ccc(Cl)cc1	-3	-3	6	-5	-9	-1
CC1Cc2ccccc2N1S(=O)(=O)c1cccc(C(=O)OCC(=O)NC2CCS(=O)(=O)C2)c1 (stereo not given)	7	-5	-4	9	-5	-2
CCCCNC(=O)COC(=O)c1c2c(nc3ccccc13)/C(=C\c1cccs1)CC2	x	x	x	x	x	-9
NNC(=O)c1cc(-c2ccc(O)cc2)nc2ccc(Br)cc12	15	-4	-8	8	11	11
COc1cccc(NC(=O)C(c2ccccc2)N2CCCCC2)c1 (stereo not given)	6	8.5*	96*	8	-1	-5
CC1=NN(Cc2ccccc2)C(=O)C1C(c1ccccc1)C(C#N)C#N (stereo not given)	-2	1	7	-5	7	3
CC(=O)NCc1ccc(S(=O)(=O)N/N=C/c2ccccc2)cc1	1	2	2	-1	4	17
Cc1ccc(CCNC(=O)c2coc3nc4ccccc4nc23)cc1	-3	73	51*	0	-13	-28
Cc1cccc(-c2cc3c(N=O)c4ccccc4c-3n[nH]2)c1	30*	-4	33	-6	-3	-3
CN(CC(=O)NC(=O)NCc1ccco1)Cc1nc2ccccc2c(=O)[nH]1	-2	69*	41*	-8	9	8
COc1cc2c(cc1OC)CN(C(=O)CSc1ccccc1C)CC2	x	x	x	x	x	46*
SMILES	EBNA-1 inhibitor	eIF4H inh	PABP polyA inh	ZTA DNA inh	HCV NS3 hel inh	MLLE-PAM2 inh
CC(=O)c1cccc(NC(=O)COC(=O)Cc2ccc(Cl)cc2)c1	x	x	x	x	x	-7
COc1ccc(CCNC(=O)CSc2nc3ccccc3o2)cc1OC	1	-16	-6	6	-3	1
COc1ccccc1/C=C/C=c1\sc2nc(=O)c(Cc3ccccc3)nn2c1=O	-1	65*	41*	9	13	-23
CC(C)[N+](C)(C)CC(O)CN(c1ccccc1)c1ccccc1 (stereo not given)	8	-4	66*	-9	3	-128
CCCn1nc(C(=O)N2CCN(c3ccccn3)CC2)c2ccccc2c1=O	x	x	x	x	x	-15
O=C(NC(=S)Nc1ccc(Cc2ccncc2)cc1)c1ccccc1Cl	-2	2	0	7	1	43*

Compound activity: PubChem, several laboratories
